Data: ChEMBL document CHEMBL3352584, “Novel DNA gyrase inhibiting spiropyrimidinetriones with a benzisoxazole scaffold: SAR and in vivo characterization” (J Med Chem, 2014)
Converted amounts (≈) assume the structure as drawn.

Legend:
DNA gyrase = DNA gyrase (Escherichia coli, UniProt P0AES4+P0AES6); experiment: Inhibition of Escherichia coli DNA gyrase using fluorescence-tagged DNA by fluorescenct polarization assay; type: protein-complex assay
In short: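 E. coli DNA gyrase supercoiling assay. The read-out was differential binding of a fluorescence-tagged DNA to relaxed versus supercoiled DNA, giving IC50.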

[1] = Fraction unbound in human plasma at 10 uM after 16 hrs by LC-MS/MS analysis; type: ADME, cell-free
In short: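 Compound at 10 μM in human, rat or mouse plasma, equilibrium dialysis against buffer at 37 °C for 16 h. Buffer and plasma concentrations measured by LC-MS/MS, and the free fraction taken from their ratio.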

[2] = Solubility of the compound; type: physicochemical
Streptococcus pneumoniae [3] = experiment: Antimicrobial activity against Streptococcus pneumoniae by broth microdilution method; type: functional
In short: (§1)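 Broth microdilution following CLSI guidelines. Values under 12.5 μM are averages of three or more replicates.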

Streptococcus pyogenes = experiment: Antimicrobial activity against Streptococcus pyogenes by broth microdilution method; type: functional; in short: as §1
Staphylococcus aureus [4] = experiment: Antimicrobial activity against methicillin-sensitive Staphylococcus aureus by broth microdilution method; type: functional; in short: as §1
Staphylococcus aureus [5] = experiment: Antimicrobial activity against methicillin-resistant and quinolone-resistant Staphylococcus aureus by broth microdilution method; type: functional; in short: as §1
Haemophilus influenzae = experiment: Antimicrobial activity against Haemophilus influenzae by broth microdilution method; type: functional; in short: as §1
Escherichia coli [6] = experiment: Antimicrobial activity against Escherichia coli by broth microdilution method; type: functional; in short: as §1
Escherichia coli [7] = experiment: Antimicrobial activity against tolC-deficient Escherichia coli by broth microdilution method; type: functional; in short: as §1
Staphylococcus aureus [8] = experiment: Antimicrobial activity against methicillin-sensitive Staphylococcus aureus by broth microdilution method in presence of 50% human serum; type: functional
In short: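 CLSI broth microdilution against methicillin-sensitive S. aureus, run with 50% human serum added to the medium to reflect plasma protein binding. Values under 12.5 μM are averages of three or more replicates.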

Staphylococcus aureus [9] = experiment: Antimicrobial activity against Staphylococcus aureus 2375 harboring GyrA S84L mutant, GyrB R144A mutant and ParC S80Y/E84G/V693M mutant and ParE N141S mutant by broth microdilution method; type: functional
Streptococcus pneumoniae [10] = experiment: Antimicrobial activity against wild-type Streptococcus pneumoniae 548 by broth microdilution method; type: functional; in short: as §1
Streptococcus pneumoniae [11] = experiment: Antimicrobial activity against Streptococcus pneumoniae 2800 harboring GyrB K143I/T172A mutant by broth microdilution method; type: functional
Streptococcus pneumoniae [12] = experiment: Antimicrobial activity against Streptococcus pneumoniae 2485 harboring GyrA S81F mutant, GyrB D160E/T329A mutant and ParC S79F mutant by broth microdilution method; type: functional
Staphylococcus aureus [13] = experiment: Antimicrobial activity against wild-type Staphylococcus aureus 516 by broth microdilution method; type: functional; in short: as §1
Staphylococcus aureus [14] = experiment: Antimicrobial activity against Staphylococcus aureus 2792 harboring wild-type GyrA and GyrB R144A mutant by broth microdilution method; type: functional

Work on `Cc1noc2c(F)c3c(cc12)CC1(C(=O)NC(=O)NC1=O)C1C(C)CC(C)CN31` (racemic) yielded an IC50 (DNA gyrase) of 340 nM, a fraction unbound at 16 h, 10 µM [1] of under 0.01 and a solubility [2] of under 1 µM. It also gave an MIC (Streptococcus pneumoniae [3]) of 100 µM (≈ 40 µg/mL), an MIC (Streptococcus pyogenes) of 200 µM (≈ 80.1 µg/mL) and an MIC (Staphylococcus aureus [4]) of 25 µM (≈ 10 µg/mL). It also gave an MIC (Staphylococcus aureus [5]) of 25 µM (≈ 10 µg/mL), an MIC (Haemophilus influenzae) of over 200 µM and an MIC (Escherichia coli [6]) of 50 µM (≈ 20 µg/mL). For the same molecule, the MIC (Escherichia coli [7]) was 6.2 µM (≈ 2.48 µg/mL) and the MIC (Staphylococcus aureus [8]) was 50 µM.

For `CC(=O)NC[C@H]1CN(c2ccc(N3CCOCC3)c(F)c2)C(=O)O1` [LINEZOLID], the IC50 (DNA gyrase) was over 32000 nM, the fraction unbound at 16 h, 10 µM [1] was 0.71 and the MIC (Streptococcus pneumoniae [3]) was 3.1 µM (≈ 1.05 µg/mL). The MIC (Streptococcus pyogenes) was 3.1 µM (≈ 1.05 µg/mL), the MIC (Staphylococcus aureus [4]) was 6.2 µM (≈ 2.09 µg/mL) and the MIC (Staphylococcus aureus [5]) was 6.2 µM (≈ 2.09 µg/mL). For the same molecule, the MIC (Haemophilus influenzae) was 23 µM (≈ 7.76 µg/mL), the MIC (Escherichia coli [6]) was over 200 µM and the MIC (Escherichia coli [7]) was 20 µM (≈ 6.75 µg/mL). The MIC (Staphylococcus aureus [8]) was 12 µM.

For `O=C(O)c1cn(C2CC2)c2cc(N3CCNCC3)c(F)cc2c1=O` [CIPROFLOXACIN], the MIC (Streptococcus pneumoniae [3]) was 1.5 µM (≈ 0.497 µg/mL), the MIC (Streptococcus pyogenes) was 1.5 µM (≈ 0.497 µg/mL) and the MIC (Staphylococcus aureus [4]) was 0.91 µM (≈ 0.302 µg/mL). It also gave an MIC (Staphylococcus aureus [5]) of 96 µM (≈ 31.8 µg/mL), an MIC (Haemophilus influenzae) of under 0.1 µM and an MIC (Escherichia coli [6]) of 0.06 µM (≈ 0.0199 µg/mL). It also gave an MIC (Escherichia coli [7]) of under 0.1 µM.

For `Cc1noc2c(Cl)c3c(cc12)CC1(C(=O)NC(=O)NC1=O)C1C(C)OC(C)CN31` (racemic), the IC50 (DNA gyrase) was 370 nM, the fraction unbound at 16 h, 10 µM [1] was 0.03 and the solubility [2] was 330 µM (≈ 138 µg/mL). For the same molecule, the MIC (Streptococcus pneumoniae [3]) was 50 µM (≈ 20.9 µg/mL), the MIC (Streptococcus pyogenes) was 25 µM (≈ 10.5 µg/mL) and the MIC (Staphylococcus aureus [4]) was 6.2 µM (≈ 2.6 µg/mL). It also gave an MIC (Staphylococcus aureus [5]) of 12 µM (≈ 5.03 µg/mL), an MIC (Haemophilus influenzae) of 3.1 µM (≈ 1.3 µg/mL) and an MIC (Escherichia coli [6]) of 200 µM (≈ 83.8 µg/mL). The MIC (Escherichia coli [7]) was at most 0.2 µM and the MIC (Staphylococcus aureus [8]) was 50 µM.

`CO[C@@H]1[C@@H](OC(N)=O)[C@@H](O)[C@H](Oc2ccc3c(O)c(NC(=O)c4ccc(O)c(CC=C(C)C)c4)c(=O)oc3c2C)OC1(C)C` [NOVOBIOCIN] gave an MIC (Staphylococcus aureus [9]) of 4.3 µg/mL (≈ 7.02 µM), an MIC (Streptococcus pneumoniae [10]) of 1 µg/mL (≈ 1.63 µM) and an MIC (Streptococcus pneumoniae [11]) of over 16 µg/mL. It also gave an MIC (Streptococcus pneumoniae [12]) of 0.13 µg/mL (≈ 0.212 µM), an MIC (Staphylococcus aureus [13]) of 0.13 µg/mL (≈ 0.212 µM) and an MIC (Staphylococcus aureus [14]) of 32 µg/mL (≈ 52.2 µM).

With `C[C@@H]1CN2c3c(cc4c(Cl)noc4c3F)CC3(C(=O)NC(=O)NC3=O)[C@H]2[C@H](C)O1` the IC50 (DNA gyrase) was 210 nM, the fraction unbound at 16 h, 10 µM [1] was under 0.01 and the solubility [2] was over 1000 µM. For the same molecule, the MIC (Streptococcus pneumoniae [3]) was 12 µM (≈ 5.07 µg/mL), the MIC (Streptococcus pyogenes) was 6.2 µM (≈ 2.62 µg/mL) and the MIC (Staphylococcus aureus [4]) was 0.39 µM (≈ 0.165 µg/mL). The MIC (Staphylococcus aureus [5]) was 0.78 µM (≈ 0.33 µg/mL), the MIC (Haemophilus influenzae) was 25 µM (≈ 10.6 µg/mL) and the MIC (Escherichia coli [6]) was 25 µM (≈ 10.6 µg/mL). It also gave an MIC (Escherichia coli [7]) of 6.2 µM (≈ 2.62 µg/mL) and an MIC (Staphylococcus aureus [8]) of 12 µM.

`C[C@@H]1CN2c3c(cc4c(N)noc4c3F)CC3(C(=O)NC(=O)NC3=O)[C@H]2[C@H](C)O1` gave an IC50 (DNA gyrase) of 260 nM, a fraction unbound at 16 h, 10 µM [1] of 0.13 and a solubility [2] of 330 µM (≈ 133 µg/mL). The MIC (Streptococcus pneumoniae [3]) was 6.2 µM (≈ 2.5 µg/mL), the MIC (Streptococcus pyogenes) was 3.1 µM (≈ 1.25 µg/mL) and the MIC (Staphylococcus aureus [4]) was 25 µM (≈ 10.1 µg/mL). It also gave an MIC (Staphylococcus aureus [5]) of 50 µM (≈ 20.2 µg/mL), an MIC (Haemophilus influenzae) of 1.6 µM (≈ 0.645 µg/mL) and an MIC (Escherichia coli [6]) of 100 µM (≈ 40.3 µg/mL). The MIC (Escherichia coli [7]) was at most 0.2 µM.

Work on `Cc1noc2c(F)c3c(cc12)CC1(C(=O)NC(=O)NC1=O)[C@@H]1[C@@H](C)O[C@@H](C)CN31` yielded an IC50 (DNA gyrase) of over 83000 nM, a fraction unbound at 16 h, 10 µM [1] of 0.035 and a solubility [2] of over 1000 µM. For the same molecule, the MIC (Streptococcus pneumoniae [3]) was over 200 µM, the MIC (Staphylococcus aureus [4]) was over 200 µM and the MIC (Staphylococcus aureus [5]) was over 200 µM. It also gave an MIC (Haemophilus influenzae) of over 200 µM, an MIC (Escherichia coli [6]) of over 200 µM and an MIC (Escherichia coli [7]) of 50 µM (≈ 20.1 µg/mL).

Molecule `COc1noc2c(F)c3c(cc12)CC1(C(=O)NC(=O)NC1=O)[C@H]1[C@H](C)O[C@H](C)CN31` has an IC50 (DNA gyrase) of 970 nM, a fraction unbound at 16 h, 10 µM [1] of 0.09 and a solubility [2] of 510 µM (≈ 213 µg/mL). For the same molecule, the MIC (Streptococcus pneumoniae [3]) was 25 µM (≈ 10.5 µg/mL), the MIC (Streptococcus pyogenes) was 6.2 µM (≈ 2.59 µg/mL) and the MIC (Staphylococcus aureus [4]) was 3.1 µM (≈ 1.3 µg/mL). For the same molecule, the MIC (Staphylococcus aureus [5]) was 3.1 µM (≈ 1.3 µg/mL), the MIC (Haemophilus influenzae) was 3.1 µM (≈ 1.3 µg/mL) and the MIC (Escherichia coli [6]) was 200 µM (≈ 83.7 µg/mL). For the same molecule, the MIC (Escherichia coli [7]) was at most 0.2 µM.
